Reference: ChEMBL document CHEMBL5360619
Active and inactive are the calls of the source. The calls are words filed in the database; no cut-off is given here.

How the values were obtained:
[1] = tested on: Mycobacterium tuberculosis; assay: Antimycobacterial activity against Mycobacterium tuberculosis Erdman harboring frameshift mutation in KatG at amino acid 6 assessed as reduction in colony forming units at 1 uM incubated for 13 days; type: functional, organism-based; conditions: time 13.0 day
In short: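 katG frameshift mutant grown to log phase in Sauton's medium, diluted to 5 × 10^7 CFU/mL, given 1 μM compound (imidazole salt in DMSO); IMD/DMSO vehicle controls. Incubated rolling at 37 °C. After 13 days, serial dilutions plated on 7H11 agar with ADC for CFU. Two experiments, each in duplicate; one-way ANOVA with Tukey's correction.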

[2] = tested on: Mycobacterium tuberculosis; assay: Reversal of isoniazid resistance in Mycobacterium tuberculosis Erdman harboring frameshift mutation in KatG at amino acid 6 assessed as reduction in surviving bacteria by measuring reduction in colony forming units at 1 uM incubated for 13 days; type: functional, organism-based; conditions: time 13.0 day
[3] = tested on: Mycobacterium tuberculosis; assay: Antimycobacterial activity against Mycobacterium tuberculosis Erdman harboring frameshift mutation in KatG at amino acid 6 assessed as reduction in colony forming units at […] incubated for 13 days (reference value: 9.07 x 10^9 CFU/mL); type: functional; conditions: dose 2.5 µg/ml; time 13 day

Row | SMILES | Activity [1] | Activity [2] | Activity [3]
1 | O=C(O)C1CSc2c(C3CC3)c(-c3cc(-c4ccc5ccccc5c4)no3)cc(=O)n21.c1c[nH]cn1 (racemic) | inactive | Active | –
2 | O=C(O)C1CSc2c(C3CC3)c(Cc3cccc4ccccc34)cc(=O)n21.c1c[nH]cn1 (racemic) | inactive | inactive | –
3 | NNC(=O)c1ccncc1 [ISONIAZID] | – | – | 8.09 10^8CFU/ml
